# Assay results taken from ChEMBL document CHEMBL2016577, “Preparation, antibacterial evaluation and preliminary structure-activity relationship (SAR) study of benzothiazol- and benzoxazol-2-amine derivatives” (Bioorg Med Chem Lett, 2012).
# Key:
# Escherichia coli [1] = assay: Antibacterial activity against Escherichia coli clinical isolate after 16 hrs by 2-fold microdilution method; assay type: functional
# Streptococcus pneumoniae [2] = assay: Antibacterial activity against penicillin-resistant Streptococcus pneumoniae after 16 hrs by broth microdilution method; assay type: functional
# Method in brief: (§1)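 Clinical isolates, including strains resistant to common antimicrobials, tested by the standard broth dilution method. The read-out is the minimum inhibitory concentration in μg/mL. Each value is representative of three independent determinations.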
# HEK293 = assay: Cytotoxicity against human HEK293 cells after 48 hrs by MTT assay; assay type: cell-based; details: HEK293, 48 h
# Method in brief: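 Standard MTT assay in Human Embryonic Kidney 293 cells, with 64 μg/mL as the top concentration tested. IC50 came from three independent experiments.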
# Enterococcus faecalis [3] = assay: Antibacterial activity against vancomycin-susceptible Enterococcus faecalis after 16 hrs by broth microdilution method; assay type: functional
# Enterococcus faecium [4] = assay: Antibacterial activity against vancomycin-susceptible Enterococcus faecium after 16 hrs by broth microdilution method; assay type: functional; method in brief: as §1
# Streptococcus pneumoniae [5] = assay: Antibacterial activity against penicillin-susceptible Streptococcus pneumoniae after 16 hrs by broth microdilution method; assay type: functional
# Enterococcus faecalis [6] = assay: Antibacterial activity against Enterococcus faecalis ATCC 29212 after 16 hrs by broth microdilution method; assay type: functional; details: ATCC 29212, 16 h
# Staphylococcus aureus [7] = assay: Antibacterial activity against methicillin-resistant Staphylococcus aureus after 16 hrs by broth microdilution method; assay type: functional; method in brief: as §1
# Staphylococcus aureus [8] = assay: Antibacterial activity against methicillin-susceptible Staphylococcus aureus after 16 hrs by broth microdilution method; assay type: functional; method in brief: as §1
# [9] = Cytotoxicity against human HEK293 cells at 64 ug/ml after 48 hrs by MTT assay; assay type: cell-based; details: read-out: INH
# Method in brief: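 HEK293 cells were exposed to compound at 64 μg/mL and assessed by standard MTT. Inhibitory rate was recorded across three independent experiments.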
# Enterococcus faecium [10] = assay: Antibacterial activity against vancomycin-resistant Enterococcus faecium after 16 hrs by broth microdilution method; assay type: functional; method in brief: as §1
# Escherichia coli [11] = assay: Antibacterial activity against Escherichia coli ATCC 29425 after 16 hrs by broth microdilution method; assay type: functional; details: ATCC 29425, 16 h
# Staphylococcus aureus [12] = assay: Antibacterial activity against Staphylococcus aureus ATCC 25923 after 16 hrs by broth microdilution method; assay type: functional; details: ATCC 25923, 16 h
# Enterococcus faecalis [13] = assay: Antibacterial activity against vancomycin-resistant Enterococcus faecalis after 16 hrs by broth microdilution method; assay type: functional; method in brief: as §1
# Albumin = Albumin (Bos taurus, UniProt P02769); assay: Binding affinity to bovine serum albumin BY HPLC analysis; assay type: ADME; details: cattle, isolated protein
# Albumin, sequence (P02769 whole entry): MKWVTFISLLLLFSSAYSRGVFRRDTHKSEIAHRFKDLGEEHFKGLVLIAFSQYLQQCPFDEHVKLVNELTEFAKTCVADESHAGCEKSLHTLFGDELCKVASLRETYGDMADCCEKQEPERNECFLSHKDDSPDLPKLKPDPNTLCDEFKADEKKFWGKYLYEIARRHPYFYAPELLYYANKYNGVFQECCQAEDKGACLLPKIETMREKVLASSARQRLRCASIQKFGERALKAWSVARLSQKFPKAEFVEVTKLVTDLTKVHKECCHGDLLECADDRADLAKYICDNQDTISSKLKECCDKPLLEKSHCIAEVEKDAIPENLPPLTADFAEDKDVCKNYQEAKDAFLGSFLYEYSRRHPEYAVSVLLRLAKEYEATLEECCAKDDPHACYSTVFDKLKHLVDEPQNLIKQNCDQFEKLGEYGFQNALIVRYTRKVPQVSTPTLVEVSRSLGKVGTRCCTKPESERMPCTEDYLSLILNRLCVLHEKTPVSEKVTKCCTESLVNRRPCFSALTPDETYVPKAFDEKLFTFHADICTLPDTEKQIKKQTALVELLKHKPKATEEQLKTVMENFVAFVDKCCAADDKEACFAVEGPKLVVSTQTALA
# Method in brief: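 Compound was incubated with BSA standard solution and the bound fraction separated by centrifugal ultrafiltration. Free compound was quantified by HPLC. Binding degree = (Cb–Ca)/Cb, where Cb and Ca are the compound concentrations before and after interaction with BSA.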
SMILES,MIC (Enterococcus faecalis [6]) [µg/mL],MIC (Escherichia coli [11]) [µg/mL],MIC (Staphylococcus aureus [12]) [µg/mL],further results
Cl.O=c1cc(NCCCNCc2ccc(Cl)c(Cl)c2)[nH]c2ccccc12,0.5,> 64,4,"MIC (Escherichia coli [1]): > 64 µg/mL; MIC (Streptococcus pneumoniae [2]): 8 µg/mL; IC50 (HEK293): > 64 µg/mL; MIC (Enterococcus faecalis [3]): 1 µg/mL; MIC (Enterococcus faecium [4]): 1 µg/mL; MIC (Streptococcus pneumoniae [5]): 4 µg/mL; MIC (Staphylococcus aureus [7]): 2 µg/mL; MIC (Staphylococcus aureus [8]): 2 µg/mL; cytotoxicity at 48 h, 64 ug/ml [9]: 15%; MIC (Enterococcus faecium [10]): 1 µg/mL; MIC (Enterococcus faecalis [13]): 2 µg/mL"
COc1ccc2nc(NCCCNCc3ccc(Cl)c(Cl)c3)oc2c1,16,32,8,–
Clc1ccc2sc(NCCCNCc3ccc(Cl)c(Cl)c3)nc2c1,2,32,2,–
Clc1ccc(CNCCNc2nc3ccccc3s2)c(Cl)c1,8,32,2,–
Clc1ccc(CNCCNc2nc3ccccc3s2)cc1Cl,64,> 64,32,–
CC1(C)S[C@@H]2[C@H](NC(=O)[C@H](N)c3ccccc3)C(=O)N2[C@H]1C(=O)O [AMPICILLIN],–,–,–,MIC (Escherichia coli [1]): 0.25 µg/mL; MIC (Streptococcus pneumoniae [2]): > 64 µg/mL; MIC (Enterococcus faecalis [3]): 0.125 µg/mL; MIC (Enterococcus faecium [4]): 0.25 µg/mL; MIC (Streptococcus pneumoniae [5]): 0.125 µg/mL; MIC (Staphylococcus aureus [7]): > 64 µg/mL; MIC (Staphylococcus aureus [8]): 0.0625 µg/mL; MIC (Enterococcus faecium [10]): > 64 µg/mL; MIC (Enterococcus faecalis [13]): > 64 µg/mL
Fc1ccc2sc(NCCCNCc3ccc(Cl)c(Cl)c3)nc2c1,2,32,1,–
Oc1ccc(CNCCCNc2nc3ccccc3s2)cc1,32,> 64,16,–
Clc1ccc2nc(NCCCNCc3ccc(Cl)c(Cl)c3)sc2c1,2,32,4,–
CO/N=C(\C(=O)N[C@@H]1C(=O)N2C(C(=O)O)=C(COC(C)=O)CS[C@H]12)c1csc(N)n1 [CEFOTAXIME],–,–,–,MIC (Escherichia coli [1]): 0.25 µg/mL; MIC (Streptococcus pneumoniae [2]): 64 µg/mL; MIC (Enterococcus faecalis [3]): 1 µg/mL; MIC (Enterococcus faecium [4]): 1 µg/mL; MIC (Streptococcus pneumoniae [5]): 1 µg/mL; MIC (Staphylococcus aureus [7]): > 64 µg/mL; MIC (Staphylococcus aureus [8]): 1 µg/mL; MIC (Enterococcus faecium [10]): > 64 µg/mL; MIC (Enterococcus faecalis [13]): > 64 µg/mL
COc1ccc2nc(NCCCNCc3ccc(Cl)c(Cl)c3)sc2c1,4,> 64,4,–
Fc1cc2nc(NCCCNCc3ccc(Cl)c(Cl)c3)sc2cc1F,1,32,0.5,"MIC (Escherichia coli [1]): > 64 µg/mL; MIC (Streptococcus pneumoniae [2]): 4 µg/mL; IC50 (HEK293): > 64 µg/mL; MIC (Enterococcus faecalis [3]): 1 µg/mL; MIC (Enterococcus faecium [4]): 2 µg/mL; MIC (Streptococcus pneumoniae [5]): 4 µg/mL; MIC (Staphylococcus aureus [7]): 1 µg/mL; MIC (Staphylococcus aureus [8]): 0.5 µg/mL; cytotoxicity at 48 h, 64 ug/ml [9]: 15%; MIC (Enterococcus faecium [10]): 2 µg/mL; Activity (Albumin): 1.4%; MIC (Enterococcus faecalis [13]): 1 µg/mL"
Clc1ccc2oc(NCCCNCc3ccc(Cl)c(Cl)c3)nc2c1,4,32,2,–
Clc1ccc(CNCCCNc2nc3ccccc3s2)cc1Cl,16,32,4,–
c1ccc(CNCCNc2nc3ccccc3s2)cc1,> 64,> 64,> 64,–
COc1ccc(CNCCNc2nc3ccccc3s2)cc1,32,> 64,32,–
Fc1cc2nc(NCCCNCc3ccc(Cl)c(Cl)c3)oc2cc1F,2,32,1,–
c1ccc(CNCCCNc2nc3ccccc3s2)cc1,> 64,> 64,> 64,–
Fc1ccc2nc(NCCCNCc3ccc(Cl)c(Cl)c3)sc2c1,2,32,1,–
Clc1ccc(CNCCCNc2nc3ccccc3s2)c(Cl)c1,8,> 64,8,–
Oc1ccc(CNCCNc2nc3ccccc3s2)cc1,32,> 64,16,–
Clc1ccc2nc(NCCCNCc3ccc(Cl)c(Cl)c3)oc2c1,4,32,2,–
Fc1ccc2nc(NCCCNCc3ccc(Cl)c(Cl)c3)oc2c1,4,32,1,–
Fc1ccc2oc(NCCCNCc3ccc(Cl)c(Cl)c3)nc2c1,4,32,1,–
Clc1ccc(CNCCNc2nc3ccccc3s2)cc1,32,> 64,8,–
Clc1ccc(CNCCCNc2nc3ccccc3s2)cc1,8,> 64,16,–
COc1ccc(CNCCCNc2nc3ccccc3s2)cc1,64,> 64,64,–

# Further lines, with some results ahead:
MIC (Enterococcus faecalis [6]) [µg/mL],MIC (Escherichia coli [11]) [µg/mL],MIC (Staphylococcus aureus [12]) [µg/mL],SMILES,further results
8,32,16,Brc1cccc(CNCCCNc2nc3ccccc3s2)c1,–
4,> 64,8,Clc1ccc(CNCCCNc2nc3ccccc3o2)c(Cl)c1,–
> 64,> 64,> 64,c1ccc(CNCCNc2nc3ccccc3o2)cc1,–
2,32,16,Clc1ccc(CNCCCNc2nc3ccccc3o2)cc1Cl,–
8,> 64,16,Clc1ccc(CNCCNc2nc3ccccc3o2)cc1Cl,–
32,> 64,32,Oc1ccc(CNCCNc2nc3ccccc3o2)cc1,–
32,> 64,8,Clc1ccc(CNCCNc2nc3ccccc3o2)cc1,–
64,> 64,64,COc1ccc(CNCCNc2nc3ccccc3o2)cc1,–
8,> 64,8,Clc1ccc(CNCCNc2nc3ccccc3o2)c(Cl)c1,–
> 64,> 64,> 64,c1ccc(CNCCCNc2nc3ccccc3o2)cc1,–
8,32,16,Brc1cccc(CNCCCNc2nc3ccccc3o2)c1,–
64,> 64,8,Brc1cccc(CNCCNc2nc3ccccc3o2)c1,–
16,> 64,16,Clc1ccc(CNCCCNc2nc3ccccc3o2)cc1,–
32,> 64,32,Oc1ccc(CNCCCNc2nc3ccccc3o2)cc1,–
64,64,8,Brc1cccc(CNCCNc2nc3ccccc3s2)c1,–
32,> 64,32,COc1ccc(CNCCCNc2nc3ccccc3o2)cc1,–
